The source made the active and inactive calls.
Assays:
Type in all cases: functional, organism-based
Bacillus anthracis = experiment: Antibacterial activity against Bacillus anthracis at 1mM by almar blue dye reduction assay
Bacillus cereus = experiment: Antibacterial activity against Bacillus cereus at 1 mM by almar blue dye reduction assay
Procedure, shortened: (§1)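 Single-point primary screen at 1 mM using Alamar Blue dye reduction as the growth read-out.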

Bacillus subtilis = experiment: Antibacterial activity against Bacillus subtilis at 1 mM by almar blue dye reduction assay; procedure, shortened: as §1
Staphylococcus aureus = experiment: Antibacterial activity against Staphylococcus aureus at 1 mM by almar blue dye reduction assay; procedure, shortened: as §1
Escherichia coli = experiment: Antibacterial activity against Escherichia coli at 1 mM by almar blue dye reduction assay; procedure, shortened: as §1
Pseudomonas aeruginosa = experiment: Antibacterial activity against Pseudomonas aeruginosa at 1 mM by almar blue dye reduction assay; procedure, shortened: as §1
Candida albicans = experiment: Antifungal activity against Candida albicans at 1 mM by almar blue dye reduction assay; procedure, shortened: as §1
Cryptococcus neoformans = experiment: Antifungal activity against Cryptococcus neoformans at 1 mM by almar blue dye reduction assay; procedure, shortened: as §1
Saccharomyces cerevisiae = experiment: Antifungal activity against Saccharomyces cerevisiae at 1 mM by almar blue dye reduction assay; procedure, shortened: as §1

Measured: Activity

COCC#Cc1cn([C@H](C)C[C@@H]2CC[C@H]([C@@H](C)C(=O)N3CCN(CC4CCCO4)CC3)O2)nn1 (some centres not stated)
inactive: all assays above

C[C@H](C[C@H]1CC[C@H]([C@@H](C)C(=O)N2CCCC2)O1)n1cc(C#CCN(C)C)nn1
inactive: all assays above

CCOC(=O)C#Cc1cn([C@H](C)CC2CCC([C@@H](C)C(=O)N(CC)CC)O2)nn1 (single isomer, unassigned)
inactive: all assays above

C[C@H](C[C@@H]1CC[C@H]([C@@H](C)C(=O)N(C)Cc2ccccc2)O1)n1cc(C#Cc2cccc3ccccc23)nn1
inactive: all assays above

CCC(=O)OCC#Cc1cn([C@H](C)CC2CCC([C@@H](C)C(=O)N(CC)CC)O2)nn1 (single isomer, unassigned)
inactive: all assays above

CCCNC(=O)NCC#Cc1cn([C@H](C)CC2CCC([C@@H](C)C(=O)N(CC)CC)O2)nn1 (single isomer, unassigned)
inactive: all assays above

CCCNC(=O)NCC#Cc1cn([C@H](C)CC2CCC([C@@H](C)C(=O)NC(C)C)O2)nn1 (single isomer, unassigned)
inactive: all assays above

CC(C)NC(=O)[C@H](C)[C@H]1CC[C@@H](C[C@@H](C)n2cc(C#Cc3ccc(C(F)(F)F)cc3)nn2)O1
inactive: all assays above

CCCCN(CC#Cc1cn([C@H](C)C[C@@H]2CC[C@H]([C@@H](C)C(=O)N(CC)CC)O2)nn1)CCCC
inactive: all assays above

C[C@H](C[C@@H]1CC[C@H]([C@@H](C)C(=O)N(C)Cc2ccccc2)O1)n1cc(C#Cc2ccccc2[N+](=O)[O-])nn1
inactive: all assays above

CCC(=O)OCC#Cc1cn([C@H](C)CC2CCC([C@@H](C)C(=O)NC(C)C)O2)nn1 (single isomer, unassigned)
inactive: all assays above

CCC(=O)OCC#Cc1cn([C@H](C)CC2CCC([C@@H](C)C(=O)N3CCCC3)O2)nn1 (single isomer, unassigned)
inactive: all assays above

CCN(CC)C(=O)[C@H](C)[C@H]1CC[C@@H](C[C@@H](C)n2cc(C#CCN3CCC(c4ccccc4)CC3)nn2)O1
inactive: all assays above

C[C@H](C[C@@H]1CC[C@H]([C@@H](C)C(=O)N2CCN(CC3CCCO3)CC2)O1)n1cc(C#CCC2CCCC2)nn1 (some centres not stated)
inactive: all assays above

COc1ccc(C#Cc2cn([C@H](C)C[C@@H]3CC[C@H]([C@@H](C)C(=O)N(C)Cc4ccccc4)O3)nn2)cc1
inactive: all assays above

CCN(CC)C(=O)[C@H](C)[C@H]1CC[C@@H](C[C@@H](C)n2cc(C#CCc3ccccc3)nn2)O1
inactive: all assays above

C[C@H](CC1CCC([C@@H](C)C(=O)N2CCCC2)O1)n1cc(C#CCNC(=O)OCc2ccccc2)nn1 (single isomer, unassigned)
inactive: all assays above

C[C@H](C[C@@H]1CC[C@H]([C@@H](C)C(=O)N2CCCC2)O1)n1cc(C#CCN2CCOCC2)nn1
inactive: all assays above

COc1ccc(OCC#Cc2cn([C@H](C)C[C@@H]3CC[C@H]([C@@H](C)C(=O)N(C)Cc4ccccc4)O3)nn2)cc1
inactive: all assays above

CCN(CC)C(=O)[C@H](C)[C@H]1CC[C@@H](C[C@@H](C)n2cc(C#CCOc3ccc(OC)cc3)nn2)O1
inactive: all assays above

C[C@H](C[C@@H]1CC[C@H]([C@@H](C)C(=O)N2CCCC2)O1)n1cc(C#CCN2CCN(c3ccccc3)CC2)nn1
inactive: all assays above

C[C@H](C[C@@H]1CC[C@H]([C@@H](C)C(=O)N2CCN(CC3CCCO3)CC2)O1)n1cc(C#Cc2ccccn2)nn1 (some centres not stated)
inactive: all assays above

C[C@H](C[C@@H]1CC[C@H]([C@@H](C)C(=O)N(C)Cc2ccccc2)O1)n1cc(C#CCN2CCN(c3ccccc3)CC2)nn1
inactive: all assays above

Reference: ChEMBL document CHEMBL1155099, “Natural products in parallel synthesis: triazole libraries of nonactic acid” (2008)
